Results as given in article PMC4972181 (Journal of medicinal chemistry, 2015).
Read-outs that look alike come from different tables or passages of the source.

What was measured:
[1] = tested on: INSR minigene exon 11 splicing in HeLa cells expressing CUG960; type: cell-based, human; conditions: for INSR mis-splicing rescue (in words): HeLa cells, CUG960 + INSR minigene
[2] = tested on: TNNT2 minigene exon 5 splicing in HeLa cells expressing CUG960; experiment: HeLa cell DM1 splicing assay, TNNT2 minigene co-transfected with CUG960; type: cell-based, human
[3] = tested on: INSR minigene exon 11 splicing in HeLa cells without CUG960; experiment: Control splicing experiment, INSR minigene in the absence of transfected CUG960; type: cell-based, human; conditions: 80 μM; untreated range ~70% to ~80 %
[4] = tested on: CUG: MBNL nuclear foci in HeLa cells transfected with CUG960; experiment: Fluorescent microscopy of CUG RNA nuclear foci and MBNL1 localization; type: cell-based, human; conditions: for Effect on ribonuclear foci (in words): 50 μM pentamidine or 80 μM compound 13
Atp2a1 exon 22 splicing = experiment: HSALR DM1 mouse model, Atp2a1 splicing in quadriceps muscle; type: in vivo; conditions: HSALR mice, wild type 100 ± 0.2 %, HSALR 28 ± 2 %
Method in brief: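 Homozygous, gender-matched HSALR transgenic mice aged 10–14 wks received the test compound in 5% glucose solution by daily intraperitoneal injection for 7 d. Controls received 5% glucose injections. Mice were killed 1 d after the last dose and quadriceps was taken. RNA was reverse transcribed, PCR-amplified and run on agarose gels read by fluorimager. Inclusion was scored per individual mouse.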

[5] = Toxicity observed in treated HSALR mice; type: in vivo, mouse; conditions: 10 and 20 mg/kg daily i.p. for 7 d
[6] = Flow cytometry cell viability assay with propidium iodide in the DM1 cell model; conditions: human, HeLa cells, DM1 cell model (transfected)
in vitro = conditions: human

N=C(N)c1ccc(OCCCOc2ccccc2)cc1 [Compound 2a]
INSR mis-splicing rescue (in words) [1]: dose-dependent rescue of mis-splicing through 60 μM

N=C(N)c1ccc(OCCCCc2ccccc2)cc1 [Compound 2b]
INSR mis-splicing rescue (in words) [1]: little rescue was observed by 20 μM

N=C(N)c1cccc(OCCCCCCCOc2cccc(C(=N)N)c2)c1 [Compound 4]
Toxicity observed in the cell splicing assay (in words) [1]: very toxic over the range tested
INSR mis-splicing rescue (in words) [1]: almost complete dose-dependent mis-splicing rescue at 25 μM

N=C(N)c1ccc(-c2ccc(-c3ccc(C(=N)N)cc3)o2)cc1 [Compound 13, furamidine]
Toxicity observed in the cell splicing assay (in words) ([1]; HeLa DM1 cell model, qualitative): non-toxic over the range of rescue
Concentration by which full TNNT2 mis-splicing reversal was achieved [2]: ≤ 80 µM
INSR exon 11 inclusion in the absence of CUG960 [3]: 81± 4%
Effect on ribonuclear foci (in words) [4]: significant reduction of ribonuclear foci
Reduction of nuclear foci per cell ([4]; 80 μM, vs transfected controls, n = 121, p < 0.05): 89%
Atp2a1 exon 22 inclusion (Atp2a1 exon 22 splicing; 10 mg/kg daily i.p. 7 days): 64 ± 4%
Atp2a1 exon 22 inclusion (Atp2a1 exon 22 splicing; 20 mg/kg daily i.p. 7 days): 83 ± 4%
Toxicity in mice (in words) [5]: No toxicity was observed over the concentration range tested

N=C(N)c1ccc(OCCCCCCCOc2ccc(C(=N)N)cc2)cc1 [Heptamidine, heptamidine]
IC50 at 18 h [6]: 15 ± 0.46 µM

N=C(N)c1ccc(OCCCCCOc2ccc(C(=N)N)cc2)cc1 [Pentamidine, pentamidine, reference compound]
Effect on ribonuclear foci (in words) [4]: significant reduction of ribonuclear foci
IC50 at 18 h (in vitro): 64 ± 12 µM
